Assay results published in ChEMBL document CHEMBL3046615, “Isolation of nematicidal compounds from Tagetes patula L. yellow flowers: structure-activity relationship studies against cyst nematode Heterodera zeae infective stage larvae” (2011).
The source made the active and inactive calls. The rule behind the calls is not given here.

Experiments:
[1] = test system: Heterodera zeae; assay: Nematicidal activity against Heterodera zeae infective stage larvae assessed as nematode mortality at 0.5% under light conditions measured 48 hr post dose by stereoscopic microscopy; format: functional
Procedure, shortened: (§1)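 Freshly hatched H. zeae second-stage juveniles, 100 per Petri plate, three replicates. Samples in MeOH, DMSO or water were tested in glass cavity blocks; petroleum ether samples were dried onto the block and larvae transferred on agar pieces. Percentages are dilutions of 30 mg/mL stocks (extracts/fractions) or 1 mg/mL stocks (pure compounds). Incubated at 28 ± 2 °C in light or dark box; mortality averaged over three replicates.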

[2] = test system: Heterodera zeae; assay: Nematicidal activity against Heterodera zeae infective stage larvae assessed as nematode mortality at 1% under dark conditions measured 24 hr post dose by stereoscopic microscopy; format: functional; procedure, shortened: as §1
[3] = test system: Heterodera zeae; assay: Nematicidal activity against Heterodera zeae infective stage larvae assessed as nematode mortality at 0.125% under light conditions measured 48 hr post dose by stereoscopic microscopy; format: functional; procedure, shortened: as §1
[4] = test system: Heterodera zeae; assay: Nematicidal activity against Heterodera zeae infective stage larvae assessed as nematode mortality at 0.25% under light conditions measured 48 hr post dose by stereoscopic microscopy; format: functional; procedure, shortened: as §1
[5] = test system: Heterodera zeae; assay: Nematicidal activity against Heterodera zeae infective stage larvae assessed as nematode mortality at 0.125% under light conditions measured 24 hr post dose by stereoscopic microscopy; format: functional; procedure, shortened: as §1
[6] = test system: Heterodera zeae; assay: Nematicidal activity against Heterodera zeae infective stage larvae assessed as nematode mortality at 0.25% under light conditions measured 24 hr post dose by stereoscopic microscopy; format: functional; procedure, shortened: as §1
[7] = test system: Heterodera zeae; assay: Nematicidal activity against Heterodera zeae infective stage larvae assessed as nematode mortality at 0.5% under light conditions measured 24 hr post dose by stereoscopic microscopy; format: functional; procedure, shortened: as §1
[8] = test system: Heterodera zeae; assay: Nematicidal activity against Heterodera zeae infective stage larvae assessed as nematode mortality at 1% under light conditions measured 24 hr post dose by stereoscopic microscopy; format: functional; procedure, shortened: as §1
[9] = test system: Heterodera zeae; assay: Nematicidal activity against Heterodera zeae infective stage larvae assessed as nematode mortality at 0.125% under dark conditions measured 5 to 60 min post dose by stereoscopic microscopy; format: functional, organism-based
Procedure, shortened: (§2)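 H. zeae freshly hatched second-stage juveniles, 100 per plate, three replicates, at 28 ± 2 °C under light or in a dark box. Dilutions are % of a stock: 30 mg/mL for extracts/fractions, 1 mg/mL for pure compounds. Methanol-, DMSO- or water-soluble samples were tested in glass cavity blocks. Petroleum ether-soluble samples were air-dried in the block and covered with agar pieces bearing cultured larvae. Mortality was followed over 5–60 min; each value is the mean of three experiments.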

[10] = test system: Heterodera zeae; assay: Nematicidal activity against Heterodera zeae infective stage larvae assessed as nematode mortality at 0.25% under dark conditions measured 5 to 60 min post dose by stereoscopic microscopy; format: functional, organism-based; procedure, shortened: as §2
[11] = test system: Heterodera zeae; assay: Nematicidal activity against Heterodera zeae infective stage larvae assessed as nematode mortality at 0.5% under dark conditions measured 5 to 60 min post dose by stereoscopic microscopy; format: functional, organism-based; procedure, shortened: as §2
[12] = test system: Heterodera zeae; assay: Nematicidal activity against Heterodera zeae infective stage larvae assessed as nematode mortality at 1% under dark conditions measured 5 to 60 min post dose by stereoscopic microscopy; format: functional, organism-based; procedure, shortened: as §2
[13] = test system: Heterodera zeae; assay: Nematicidal activity against Heterodera zeae infective stage larvae assessed as nematode mortality at 2% under dark conditions measured 5 to 60 min post dose by stereoscopic microscopy; format: functional, organism-based; procedure, shortened: as §2
[14] = test system: Heterodera zeae; assay: Nematicidal activity against Heterodera zeae infective stage larvae assessed as nematode mortality at 5% under dark conditions measured 5 to 60 min post dose by stereoscopic microscopy; format: functional, organism-based; procedure, shortened: as §2
[15] = test system: Heterodera zeae; assay: Nematicidal activity against Heterodera zeae infective stage larvae assessed as nematode mortality at 0.125% under light conditions measured 5 to 60 min post dose by stereoscopic microscopy; format: functional, organism-based; procedure, shortened: as §2
[16] = test system: Heterodera zeae; assay: Nematicidal activity against Heterodera zeae infective stage larvae assessed as nematode mortality at 0.25% under light conditions measured 5 to 60 min post dose by stereoscopic microscopy; format: functional, organism-based; procedure, shortened: as §2
[17] = test system: Heterodera zeae; assay: Nematicidal activity against Heterodera zeae infective stage larvae assessed as nematode mortality at 0.5% under light conditions measured 5 to 60 min post dose by stereoscopic microscopy; format: functional, organism-based; procedure, shortened: as §2
[18] = test system: Heterodera zeae; assay: Nematicidal activity against Heterodera zeae infective stage larvae assessed as nematode mortality at 1% under light conditions measured 5 to 60 min post dose by stereoscopic microscopy; format: functional, organism-based; procedure, shortened: as §2
[19] = test system: Heterodera zeae; assay: Nematicidal activity against Heterodera zeae infective stage larvae assessed as nematode mortality at 2% under light conditions measured 5 to 60 min post dose by stereoscopic microscopy; format: functional, organism-based; procedure, shortened: as §2
[20] = test system: Heterodera zeae; assay: Nematicidal activity against Heterodera zeae infective stage larvae assessed as nematode mortality at 5% under light conditions measured 5 to 60 min post dose by stereoscopic microscopy; format: functional, organism-based; procedure, shortened: as §2
[21] = test system: Heterodera zeae; assay: Nematicidal activity against Heterodera zeae infective stage larvae assessed as nematode mortality at 0.125% under dark conditions measured 48 hr post dose by stereoscopic microscopy; format: functional; procedure, shortened: as §1
[22] = test system: Heterodera zeae; assay: Nematicidal activity against Heterodera zeae infective stage larvae assessed as nematode mortality at 0.25% under dark conditions measured 48 hr post dose by stereoscopic microscopy; format: functional; procedure, shortened: as §1
[23] = test system: Heterodera zeae; assay: Nematicidal activity against Heterodera zeae infective stage larvae assessed as nematode mortality at 0.125% under dark conditions measured 24 hr post dose by stereoscopic microscopy; format: functional; procedure, shortened: as §1
[24] = test system: Heterodera zeae; assay: Nematicidal activity against Heterodera zeae infective stage larvae assessed as nematode mortality at 0.25% under dark conditions measured 24 hr post dose by stereoscopic microscopy; format: functional; procedure, shortened: as §1
[25] = test system: Heterodera zeae; assay: Nematicidal activity against Heterodera zeae infective stage larvae assessed as nematode mortality at 0.5% under dark conditions measured 24 hr post dose by stereoscopic microscopy; format: functional; procedure, shortened: as §1
[26] = test system: Heterodera zeae; assay: Nematicidal activity against Heterodera zeae infective stage larvae assessed as nematode mortality at 1% under dark conditions measured 48 hr post dose by stereoscopic microscopy; format: functional; procedure, shortened: as §1
[27] = test system: Heterodera zeae; assay: Nematicidal activity against Heterodera zeae infective stage larvae assessed as nematode mortality at 1% under light conditions measured 48 hr post dose by stereoscopic microscopy; format: functional; procedure, shortened: as §1
[28] = test system: Heterodera zeae; assay: Nematicidal activity against Heterodera zeae infective stage larvae assessed as nematode mortality at 0.125% under dark conditions measured 72 hr post dose by stereoscopic microscopy; format: functional; procedure, shortened: as §1
[29] = test system: Heterodera zeae; assay: Nematicidal activity against Heterodera zeae infective stage larvae assessed as nematode mortality at 0.25% under dark conditions measured 72 hr post dose by stereoscopic microscopy; format: functional; procedure, shortened: as §1
[30] = test system: Heterodera zeae; assay: Nematicidal activity against Heterodera zeae infective stage larvae assessed as nematode mortality at 0.5% under dark conditions measured 48 hr post dose by stereoscopic microscopy; format: functional; procedure, shortened: as §1
[31] = test system: Heterodera zeae; assay: Nematicidal activity against Heterodera zeae infective stage larvae assessed as nematode mortality at 0.125% under light conditions measured 72 hr post dose by stereoscopic microscopy; format: functional; procedure, shortened: as §1
[32] = test system: Heterodera zeae; assay: Nematicidal activity against Heterodera zeae infective stage larvae assessed as nematode mortality at 0.25% under light conditions measured 72 hr post dose by stereoscopic microscopy; format: functional; procedure, shortened: as §1
[33] = test system: Heterodera zeae; assay: Nematicidal activity against Heterodera zeae infective stage larvae assessed as nematode mortality at 0.5% under light conditions measured 72 hr post dose by stereoscopic microscopy; format: functional; procedure, shortened: as §1
[34] = test system: Heterodera zeae; assay: Nematicidal activity against Heterodera zeae infective stage larvae assessed as nematode mortality at 0.5% under dark conditions measured 72 hr post dose by stereoscopic microscopy; format: functional; procedure, shortened: as §1

Compound	mortality [1] [%]	mortality [2] [%]	mortality [3] [%]	mortality [4] [%]	mortality [5] [%]	mortality [6] [%]	mortality [7] [%]	mortality [8] [%]	Activity [9]	Activity [10]	Activity [11]	Activity [12]	Activity [13]	Activity [14]	Activity [15]	Activity [16]	Activity [17]	Activity [18]	Activity [19]	Activity [20]	also measured
CCCCCCCC/C=C\CCCCCCCC(=O)OC [METHYL OLEATE]	100	50	50	50	10	10	50	50	inactive	inactive	inactive	inactive	inactive	inactive	inactive	inactive	inactive	inactive	inactive	inactive	mortality [21]: 10%; mortality [22]: 10%; mortality [23]: 10%; mortality [24]: 10%; mortality [25]: 40%; mortality [26]: 100%; mortality [27]: 100%; mortality [28]: 10%; mortality [29]: 10%; mortality [30]: 100%; mortality [31]: 100%; mortality [32]: 100%
CCCCCCCC/C=C\CCCCCCCC(=O)O [OLEIC ACID]	100	50	50	50	10	10	50	50	inactive	inactive	inactive	inactive	inactive	inactive	inactive	inactive	inactive	inactive	inactive	inactive	mortality [21]: 10%; mortality [22]: 10%; mortality [23]: 10%; mortality [24]: 10%; mortality [25]: 40%; mortality [26]: 100%; mortality [27]: 100%; mortality [28]: 10%; mortality [29]: 10%; mortality [30]: 100%; mortality [31]: 100%; mortality [32]: 100%
C[C@@H]1O[C@@H](OC[C@H]2O[C@@H](Oc3c(-c4ccc(O)c(O)c4)oc4cc(O)cc(O)c4c3=O)[C@H](O)[C@@H](O)[C@@H]2O)[C@H](O)[C@H](O)[C@H]1O [RUTIN]	100	100	100	100	0	0	100	100	inactive	inactive	inactive	inactive	inactive	inactive	inactive	inactive	inactive	inactive	inactive	inactive	mortality [21]: 70%; mortality [22]: 70%; mortality [23]: 0%; mortality [24]: 0%; mortality [25]: 100%; mortality [27]: 100%; mortality [28]: 70%; mortality [29]: 70%
CCCCCCCCCCCCCCCCCC(=O)O [STEARIC ACID]	70	100	50	70	50	40	50	100	inactive	inactive	inactive	inactive	inactive	inactive	inactive	inactive	inactive	inactive	inactive	inactive	mortality [33]: 100%; mortality [21]: 50%; mortality [22]: 70%; mortality [23]: 40%; mortality [24]: 40%; mortality [25]: 50%; mortality [26]: 100%; mortality [28]: 70%; mortality [29]: 100%; mortality [34]: 100%; mortality [30]: 70%; mortality [31]: 70%; mortality [32]: 100%
